Structures are written as SMILES.

Test [1] addresses Inosine-5'-monophosphate dehydrogenase 2 (Homo sapiens) (UniProt P12268). The test can be described thus: Inhibitory binding constant was determined against human Inosine-5'-monophosphate dehydrogenase 2 (IMPDH type II) from intercept of Michaelis-Menten plot. The method, boiled down:
(§1)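 Human IMPDH type II, stored at -70 °C in 20 mM Tris-HCl pH 8, 20 mM KCl, 1 mM EDTA, 1 mM DTT, thawed and filtered before use. Assay at 37 °C, started by adding enzyme, with saturating IMP. NADH formation read at 340 nm for 2–10 min. NAD at 20, 40, 80 and 160 µM, with two or three inhibitor levels. Kii (intercept) and Kis (slope) obtained by direct least-squares fit to the noncompetitive equation.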

For test [2] the target is unchanged. Kind of test: Inhibitory binding constant was determined against human Inosine-5'-monophosphate dehydrogenase 2 (IMPDH type II) from slope of Michaelis-Menten plot. A digest of the protocol: as §1

Sequence of Inosine-5'-monophosphate dehydrogenase 2 (Homo sapiens) (P12268 2-514 limits assumed): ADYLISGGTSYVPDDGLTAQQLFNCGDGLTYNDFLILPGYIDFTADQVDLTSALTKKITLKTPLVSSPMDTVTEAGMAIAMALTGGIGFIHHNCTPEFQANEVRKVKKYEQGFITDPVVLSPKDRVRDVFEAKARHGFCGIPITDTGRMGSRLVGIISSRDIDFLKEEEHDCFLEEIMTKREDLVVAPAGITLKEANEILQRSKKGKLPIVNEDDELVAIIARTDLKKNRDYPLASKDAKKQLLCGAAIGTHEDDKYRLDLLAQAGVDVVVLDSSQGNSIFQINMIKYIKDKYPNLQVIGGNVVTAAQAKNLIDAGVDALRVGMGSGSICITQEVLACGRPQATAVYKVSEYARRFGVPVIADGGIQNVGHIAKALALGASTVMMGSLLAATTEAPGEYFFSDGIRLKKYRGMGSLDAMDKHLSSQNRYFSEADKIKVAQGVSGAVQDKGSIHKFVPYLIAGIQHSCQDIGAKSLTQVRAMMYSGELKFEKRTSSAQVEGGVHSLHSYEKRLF

For `NC(=O)c1csc([C@@H]2O[C@H](COP(=O)(O)CP(=O)(O)OC[C@@H]3O[C@H](n4cnc5c(N)ncnc54)[C@@H](O)[C@H]3O)[C@@H](O)[C@H]2O)n1`, the Kii in test [1] was determined as 0.11 µM. `NC(=O)c1csc([C@@H]2O[C@H](COP(=O)(O)OP(=O)(O)OC[C@@H]3O[C@H](n4cnc5c(N)ncnc54)[C@@H](O)[C@H]3F)[C@@H](O)[C@H]2O)n1` registered a Kii in test [1] of 0.7 µM. Further, the Kis in test [2] was 1.5 µM. In the same order, the values of `NC(=O)c1csc([C@@H]2O[C@H](COP(=O)(O)OP(=O)(O)OC[C@@H]3O[C@H](n4cnc5c(N)ncnc54)[C@H](F)[C@H]3O)[C@@H](O)[C@H]2O)n1` are 2.9 µM and 13 µM.

For the compound `NC(=O)c1csc([C@@H]2O[C@H](COP(=O)(O)OP(=O)(O)OC[C@@H]3O[C@H](n4cnc5c(N)ncnc54)[C@@H](F)[C@H]3O)[C@@H](O)[C@H]2O)n1`, in test [1], the Kii came out at 0.5 µM. In test [2], the Kis was found to be 6 µM.

Compound `NC(=O)c1csc([C@H]2O[C@@H](COP(=O)(O)OP(=O)(O)OC[C@H]3O[C@@H](n4cnc5c(N)ncnc54)[C@H](O)[C@@H]3O)[C@H](O)[C@@H]2O)n1` returned a Kii in test [1] of 0.19 µM. In test [2], this compound gave a Kis of 0.3 µM.

Compound `NC(=O)c1csc([C@@H]2O[C@H](COP(=O)(O)C(F)(F)P(=O)(O)OC[C@@H]3O[C@H](n4cnc5c(N)ncnc54)[C@@H](O)[C@H]3O)[C@@H](O)[C@H]2O)n1` gave a Kii in test [1] of 0.17 µM. In test [2], this compound had a Kis of 0.3 µM.

These data come from ChEMBL document CHEMBL1128279, “Potent inhibitors of human inosine monophosphate dehydrogenase type II. Fluorine-substituted analogues of thiazole-4-carboxamide adenine dinucleotide” (J Med Chem, 1995).
